What was measured:
SW620 tumor xenografts = assay: SW620 tumor xenograft in nude mice; type: in vivo
In short: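 Female Balb/cA-nude mice, 5–6 weeks old, received cells subcutaneously in the left axilla and were randomized at 100–200 mm3 tumor volume. Dosing was oral, daily for 18 d (vehicle n = 12, treated n = 6). Tumor volume, calculated as (length × width²)/2, and bodyweight were measured twice weekly. TGI was calculated from treatment start against vehicle. Data are mean ± SEM; Student's t test.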

rat aortic rings = assay: Rat aortic ring assay; type: cell-based; conditions: 100 nmol/L, VEGF 50 ng/mL, 7 days
In short: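 Thoracic aortas from 6-week-old male Sprague-Dawley rats were cut into 1-mm rings, embedded in Matrigel and held 1 h at 37°C. M199 containing VEGF-A (50 ng/mL) plus drug was added. After 7 days, sprouting microvessels were counted in 5 random fields.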

c‐Kit [1] = target: T1, c‐Kit (Homo sapiens, UniProt P10721); assay: SCF‐1‐stimulated c‐Kit phosphorylation in Mo7e cells; type: cell-based; conditions: SCF‐1 2.5 ng/mL
[2] = system: CD31‐positive microvessels in SW620 tumor xenografts; assay: CD31 immunohistochemistry, microvessel density in SW620 xenograft tumors; type: in vivo, nude mice
In short: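 Nude mice (female Balb/cA-nude) bearing subcutaneous SW620 xenografts were dosed orally once daily for 14 days. Tumors were formalin-fixed and paraffin-embedded, and sections were stained for the endothelial marker CD31 with a rabbit anti-mouse antibody and an S-P immunodetection kit. Vessel density was derived from CD31 staining.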

c‐Kit [3] = target: T1, c‐Kit; assay: Tyrosine kinase ELISA, c‐Kit; type: biochemical
HUVEC [4] = assay: cells; type: cell-based; conditions: Homo sapiens, 72 h, read-out: IC50 VEGF‐stimulated HUVEC proliferation
HER2 [5] = target: T2, HER2 (Homo sapiens, UniProt P04626); assay: Tyrosine kinase ELISA, HER2; type: biochemical
c‐Met = c‐Met (Homo sapiens, UniProt P08581); assay: Tyrosine kinase ELISA, c‐Met; type: biochemical
PDGFRβ = PDGFRβ (Homo sapiens, UniProt P09619); assay: PDGF‐BB‐stimulated PDGFRβ phosphorylation in U‐87MG cells; type: cell-based; conditions: PDGF‐BB 10 ng/mL
HUVEC [6] = assay: cells; type: cell-based; conditions: Homo sapiens, 8 h, read-out: IC50 HUVEC migration in response to VEGF
VEGFR2 [7] = target: T3, VEGFR2 (Homo sapiens, UniProt P35968); assay: VEGF‐stimulated VEGFR2 phosphorylation in HUVEC; type: cell-based
HER2 [8] = target: T2, HER2; assay: Constitutive HER2 signaling in BT‐474 cells; type: cell-based; conditions: even at 1000 nmol/L
HUVEC [9] = assay: FBS‐stimulated HUVEC proliferation; type: cell-based; conditions: Homo sapiens, 72 h, read-out: IC50 FBS‐stimulated HUVEC proliferation
In short: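 HUVEC were isolated from umbilical cord veins and maintained in M199 with 20% FBS plus endothelial cell growth supplement. Cells were exposed to serial drug dilutions with 20% FBS for 72 h. Viability was measured by sulforhodamine B, and IC50 was obtained by curve fitting. Values are mean ± SD of 3 independent experiments.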

panel of tumor cells = assay: FBS‐stimulated tumor cell proliferation; type: cell-based, human
In short: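 Tumor lines were grown in 10% FBS and treated with serial drug dilutions for 72 h, with sulforhodamine B readout. IC50 was obtained by curve fitting (mean ± SD, 3 independent experiments).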

HUVEC [10] = assay: HUVEC tube‐formation assay on Matrigel; type: cell-based, human; conditions: 100 nmol/L, 20% FBS, 6 h
In short: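 Matrigel was set at 37°C for 30 min. HUVEC (1 × 10^5/mL) in M199 with 20% FBS and drug were then plated onto it. After 6 h, capillary tube formation was imaged at high magnification.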

[11] = once‐daily dose of 12 mg; cited from earlier work
VEGFR2 [12] = target: T3, VEGFR2; assay: Tyrosine kinase ELISA, VEGFR2; type: biochemical
VEGFR1 = VEGFR1 (Homo sapiens, UniProt P17948); assay: Tyrosine kinase ELISA, VEGFR1; type: biochemical
c‐Src = c‐Src (Homo sapiens, UniProt P12931); assay: biochemical; type: biochemical
VEGFR3 = VEGFR3 (Homo sapiens, UniProt P35916); assay: Tyrosine kinase ELISA, VEGFR3; type: biochemical
EGFR = EGFR (Homo sapiens, UniProt P00533); assay: biochemical; type: biochemical

T2 sequence (P04626 23-1255): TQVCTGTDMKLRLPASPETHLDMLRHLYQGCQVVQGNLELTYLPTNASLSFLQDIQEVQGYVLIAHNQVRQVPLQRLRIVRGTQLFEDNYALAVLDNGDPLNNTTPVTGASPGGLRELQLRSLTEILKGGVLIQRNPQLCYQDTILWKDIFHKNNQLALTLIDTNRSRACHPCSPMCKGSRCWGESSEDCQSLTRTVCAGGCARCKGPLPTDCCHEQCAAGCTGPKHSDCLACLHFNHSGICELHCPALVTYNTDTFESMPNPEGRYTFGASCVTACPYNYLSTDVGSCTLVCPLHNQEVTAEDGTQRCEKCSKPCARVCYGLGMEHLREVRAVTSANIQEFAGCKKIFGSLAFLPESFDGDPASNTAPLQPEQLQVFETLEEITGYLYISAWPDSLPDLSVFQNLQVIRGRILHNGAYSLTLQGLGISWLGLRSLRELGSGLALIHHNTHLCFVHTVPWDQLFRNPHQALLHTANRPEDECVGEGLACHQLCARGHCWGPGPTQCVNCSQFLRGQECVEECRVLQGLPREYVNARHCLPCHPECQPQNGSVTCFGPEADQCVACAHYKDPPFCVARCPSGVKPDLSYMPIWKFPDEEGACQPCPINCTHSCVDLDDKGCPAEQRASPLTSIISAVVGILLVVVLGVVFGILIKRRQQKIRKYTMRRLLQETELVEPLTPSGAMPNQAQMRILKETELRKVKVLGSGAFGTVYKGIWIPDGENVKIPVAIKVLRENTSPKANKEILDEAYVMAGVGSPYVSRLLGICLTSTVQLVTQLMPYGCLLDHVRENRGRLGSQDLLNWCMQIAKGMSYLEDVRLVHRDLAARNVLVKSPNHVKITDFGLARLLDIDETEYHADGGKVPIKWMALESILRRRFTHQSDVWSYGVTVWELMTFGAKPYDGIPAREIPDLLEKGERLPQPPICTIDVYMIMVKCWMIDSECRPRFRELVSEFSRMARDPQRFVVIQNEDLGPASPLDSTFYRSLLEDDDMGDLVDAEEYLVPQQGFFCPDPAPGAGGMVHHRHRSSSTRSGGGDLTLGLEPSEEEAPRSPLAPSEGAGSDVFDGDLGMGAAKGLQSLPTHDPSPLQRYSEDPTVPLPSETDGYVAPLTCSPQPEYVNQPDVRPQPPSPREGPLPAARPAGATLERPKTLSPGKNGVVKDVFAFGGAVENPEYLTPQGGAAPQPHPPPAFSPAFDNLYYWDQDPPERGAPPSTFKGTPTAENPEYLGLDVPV
T3 sequence (P35968 20-1356): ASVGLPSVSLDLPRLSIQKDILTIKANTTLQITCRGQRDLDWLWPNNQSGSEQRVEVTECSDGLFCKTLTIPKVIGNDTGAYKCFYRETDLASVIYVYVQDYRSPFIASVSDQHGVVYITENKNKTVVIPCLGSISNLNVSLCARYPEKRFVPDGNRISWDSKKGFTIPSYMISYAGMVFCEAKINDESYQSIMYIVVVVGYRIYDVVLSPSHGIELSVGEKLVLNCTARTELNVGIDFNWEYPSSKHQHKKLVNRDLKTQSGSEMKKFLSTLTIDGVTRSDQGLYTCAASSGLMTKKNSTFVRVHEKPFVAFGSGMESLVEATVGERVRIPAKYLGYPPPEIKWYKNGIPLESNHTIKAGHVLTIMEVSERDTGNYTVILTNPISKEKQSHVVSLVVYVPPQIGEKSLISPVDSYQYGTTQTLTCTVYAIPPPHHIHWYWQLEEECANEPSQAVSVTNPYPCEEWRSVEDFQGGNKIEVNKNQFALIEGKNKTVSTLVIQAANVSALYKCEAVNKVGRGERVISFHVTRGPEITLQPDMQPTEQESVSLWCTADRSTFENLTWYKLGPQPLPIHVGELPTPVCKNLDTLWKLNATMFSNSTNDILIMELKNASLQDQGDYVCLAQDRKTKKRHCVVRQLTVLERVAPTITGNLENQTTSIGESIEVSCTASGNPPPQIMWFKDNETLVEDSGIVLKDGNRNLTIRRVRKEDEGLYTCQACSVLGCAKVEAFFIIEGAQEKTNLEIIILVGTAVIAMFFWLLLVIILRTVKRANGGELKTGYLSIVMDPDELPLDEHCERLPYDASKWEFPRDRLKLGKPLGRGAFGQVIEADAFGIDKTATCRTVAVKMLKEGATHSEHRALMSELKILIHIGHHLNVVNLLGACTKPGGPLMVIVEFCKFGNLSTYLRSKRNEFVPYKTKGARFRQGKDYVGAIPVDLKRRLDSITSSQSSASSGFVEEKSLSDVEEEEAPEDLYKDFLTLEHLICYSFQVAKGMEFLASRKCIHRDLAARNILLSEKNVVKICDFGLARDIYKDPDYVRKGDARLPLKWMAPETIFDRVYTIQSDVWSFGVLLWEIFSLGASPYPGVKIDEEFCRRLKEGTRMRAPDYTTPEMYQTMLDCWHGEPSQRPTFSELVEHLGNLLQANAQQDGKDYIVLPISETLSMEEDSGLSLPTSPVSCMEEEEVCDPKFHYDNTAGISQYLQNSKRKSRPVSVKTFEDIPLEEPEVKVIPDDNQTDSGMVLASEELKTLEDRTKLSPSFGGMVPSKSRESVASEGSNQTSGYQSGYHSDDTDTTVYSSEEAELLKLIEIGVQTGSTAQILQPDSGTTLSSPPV
Chain of c‐Src (P12931 whole entry): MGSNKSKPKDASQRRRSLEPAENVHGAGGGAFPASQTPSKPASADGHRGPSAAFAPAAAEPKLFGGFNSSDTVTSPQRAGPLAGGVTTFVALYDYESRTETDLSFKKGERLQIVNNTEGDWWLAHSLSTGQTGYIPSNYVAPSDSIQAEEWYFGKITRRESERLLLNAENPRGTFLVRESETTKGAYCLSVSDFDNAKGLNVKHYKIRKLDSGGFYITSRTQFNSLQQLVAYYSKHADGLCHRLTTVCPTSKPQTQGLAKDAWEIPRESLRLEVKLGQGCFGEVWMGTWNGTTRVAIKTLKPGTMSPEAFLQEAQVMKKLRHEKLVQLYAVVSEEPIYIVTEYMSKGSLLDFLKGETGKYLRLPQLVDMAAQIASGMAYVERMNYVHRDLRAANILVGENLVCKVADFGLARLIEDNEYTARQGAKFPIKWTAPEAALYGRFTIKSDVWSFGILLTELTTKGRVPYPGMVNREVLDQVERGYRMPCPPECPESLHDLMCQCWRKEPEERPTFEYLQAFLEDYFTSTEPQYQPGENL
Chain of c‐Met (P08581 25-1390): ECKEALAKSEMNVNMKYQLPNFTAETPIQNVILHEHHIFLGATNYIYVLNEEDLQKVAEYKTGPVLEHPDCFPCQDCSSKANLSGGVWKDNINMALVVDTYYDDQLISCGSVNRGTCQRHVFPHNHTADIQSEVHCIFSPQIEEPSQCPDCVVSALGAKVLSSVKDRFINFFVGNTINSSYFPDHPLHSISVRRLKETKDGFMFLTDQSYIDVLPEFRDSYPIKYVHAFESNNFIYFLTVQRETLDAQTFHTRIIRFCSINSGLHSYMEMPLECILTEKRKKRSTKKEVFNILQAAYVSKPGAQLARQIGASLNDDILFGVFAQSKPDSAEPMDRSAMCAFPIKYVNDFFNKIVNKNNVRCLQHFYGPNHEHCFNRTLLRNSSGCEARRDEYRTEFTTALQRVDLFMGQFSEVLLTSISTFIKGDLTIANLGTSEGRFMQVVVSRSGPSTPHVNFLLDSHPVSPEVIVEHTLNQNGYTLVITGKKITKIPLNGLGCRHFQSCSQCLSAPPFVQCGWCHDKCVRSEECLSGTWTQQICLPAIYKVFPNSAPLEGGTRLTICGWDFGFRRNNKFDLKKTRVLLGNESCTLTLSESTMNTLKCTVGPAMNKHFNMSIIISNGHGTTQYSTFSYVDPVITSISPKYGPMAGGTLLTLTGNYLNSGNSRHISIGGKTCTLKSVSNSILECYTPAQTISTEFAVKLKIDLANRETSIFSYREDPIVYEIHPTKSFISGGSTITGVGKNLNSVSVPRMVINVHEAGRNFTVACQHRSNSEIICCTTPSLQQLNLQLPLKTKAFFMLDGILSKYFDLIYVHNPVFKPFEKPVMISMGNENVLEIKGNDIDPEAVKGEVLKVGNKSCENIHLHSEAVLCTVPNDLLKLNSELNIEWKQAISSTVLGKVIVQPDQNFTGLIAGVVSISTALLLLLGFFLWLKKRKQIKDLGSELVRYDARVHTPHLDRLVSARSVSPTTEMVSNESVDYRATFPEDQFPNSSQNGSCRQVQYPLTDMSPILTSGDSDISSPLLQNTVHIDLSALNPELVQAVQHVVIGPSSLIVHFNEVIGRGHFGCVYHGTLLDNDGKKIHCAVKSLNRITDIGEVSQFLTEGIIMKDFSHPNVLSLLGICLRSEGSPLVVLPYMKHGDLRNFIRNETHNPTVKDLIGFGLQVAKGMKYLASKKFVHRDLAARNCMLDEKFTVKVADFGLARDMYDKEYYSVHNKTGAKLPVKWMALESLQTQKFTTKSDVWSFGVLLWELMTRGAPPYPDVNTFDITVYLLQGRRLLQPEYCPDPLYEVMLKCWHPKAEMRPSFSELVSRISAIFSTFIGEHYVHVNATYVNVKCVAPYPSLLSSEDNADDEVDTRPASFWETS

COc1cc2c(Oc3ccc4[nH]c(C)cc4c3F)ccnc2cc1OCC1(N)CC1.Cl.Cl [Anlotinib, 1‐[[[4‐(4‐fluoro‐2‐methyl‐1H‐indol‐5‐yloxy)‐6‐methoxyquinolin‐7‐Yl]oxy]methyl]cyclopropanamine dihydrochloride]
%TGI (SW620 tumor xenografts; SW620 (colon), 3 mg/kg p.o. daily, 18 d, 3 mg/kg): 83%
effect on bodyweight in mice (SW620 tumor xenografts; SW620 xenograft, all groups, during the course of the experiment): little effect on bodyweight
budding of the aortic ring (rat aortic rings): near complete inhibition
SCF‐1‐stimulated phosphorylation of c‐Kit, AKT and ERK (c‐Kit [1]): inhibited
inhibition rate of CD31‐positive microvessels (microvessel density) ([2]; 0.75 mg/kg oral daily): 48.9%
inhibition rate of CD31‐positive microvessels (microvessel density) ([2]; 3 mg/kg oral daily): 91.2%
inhibition rate of CD31‐positive microvessels (microvessel density) ([2]; […] oral daily): 76.3%
IC50 (c‐Kit [3]): 14.8 ± 2.5 nM
IC50 (HUVEC [4]): 0.2 nM
IC50 (HER2 [5]): > 2000 nM
effect on HER2 kinase activity (HER2 [5]; at 2000 nmol/L): little effect
IC50 (c‐Met): > 2000 nM
effect on c‐Met kinase activity (c‐Met; at 2000 nmol/L): little effect
PDGF‐BB‐stimulated phosphorylation of PDGFRβ, AKT and ERK (PDGFRβ): inhibited
IC50 (HUVEC [6]): 0.1 nM
VEGF‐stimulated ERK1/2 phosphorylation (VEGFR2 [7]): inhibited
effect on VEGF‐stimulated VEGFR2 phosphorylation (VEGFR2 [7]; 0.1 nmol/L): clear inhibitory effect
IC50, VEGF‐stimulated intracellular phosphorylation of VEGFR2 (VEGFR2 [7]; […] treatment, VEGF 20 ng/mL 10 min): subnanomolar
constitutive HER2 signaling (HER2 [8]): nor the constitutive HER2 signaling in BT‐474 cells was affected
IC50 (HUVEC [9]): 2000 nM
IC50 (panel of tumor cells; Homo sapiens, 72 h, read-out: IC50 FBS‐stimulated tumor cell proliferation): 3000 to 12500 nM
tumor cell IC50 relative to IC50 for VEGF‐stimulated HUVEC proliferation (panel of tumor cells; greater than HUVEC value): more than 10 000 fold
HUVEC tube formation (HUVEC [10]): few enclosed tubes were detected
circulation time in clinical trials [11]: long circulation time
toxicity in clinical trials [11]: manageable toxicity
potency relative to sunitinib for inhibition of VEGF2/3 (VEGFR2 [12]): 20 fold
IC50 (VEGFR2 [12]; IC50 VEGFR2 kinase, ELISA, recombinant tyrosine kinase, mean ± SD (n = 3)): < 1 nM
IC50 (VEGFR1): 26.9 ± 7.7 nM
IC50 (c‐Src): > 2000 nM
effect on c‐Src kinase activity (c‐Src; at 2000 nmol/L): little effect
IC50 (VEGFR3): 0.7 ± 0.1 nM
IC50 (EGFR): > 2000 nM
effect on EGFR kinase activity (EGFR; at 2000 nmol/L): little effect

CNC(=O)c1cc(Oc2ccc(NC(=O)Nc3ccc(Cl)c(C(F)(F)F)c3)cc2)ccn1 [Sorafenib]
IC50 (HUVEC [4]): 195 nM

CCN(CC)CCNC(=O)c1c(C)[nH]c(/C=C2\C(=O)Nc3ccc(F)cc32)c1C [Sunitinib, reference compound]
inhibition rate of CD31‐positive microvessels (microvessel density) ([2]; 50 mg/kg oral daily): 63.6%
IC50 (HUVEC [4]): 18.5 nM
